Screening results: PubChem, Johns Hopkins Ion Channel Center
The list is not random: actives were taken first. Their share in the collection is about 3.5%.
RGS4 act: RGS4 potentiation or activation; 310,000 tested, 0.92% active; AID 463111; HEK293 M3R/inducible RGS4, carbachol calcium flux Fluo4; hits give low values; B-score at 10 µM;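 active = B-score of the integrated calcium signal more than 4 SD below the library mean, with starting fluorescence not abnormally high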;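 also: negative B-score means reduced calcium response which marks RGS4 activation or potentiation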
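Also added: carbachol at ECmax as muscarinic agonist stimulus; Assay system: HEK293 cells with stable M3R and inducible RGS4; Timing: overnight RGS4 induction, 30 min dye load 37 °C, 20 min compound RT; Measured by: Fluo4-AM (2 µM) calcium-flux fluorescence, kinetic read.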
MrgX1 allo act: allosterically activates human MrgX1 receptor signaling | MrgX1-HEK293, Fluo-4 calcium flux, FDSS; hits give high values | AID 588675 | Q96LB2 | 310,000 tested, 0.63% active | B-score at 10 µM;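 active = plate-corrected calcium response at least 3 library SD above typical, normal starting fluorescence, not activating the receptor alone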;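 also: compound read alongside a low EC10 to EC30 dose of BAM8-22 agonist; peak minus trough fluorescence over baseline measured at the second addition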
RGS4 block: inhibitors of human RGS4; B-score at 10 µM; 310,000 tested, 0.45% active; P49798; HEK293 M3R/RGS4 inducible, Fluo-4 calcium flux; hits give high values; triggered by carbachol at its EC20;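 active = B-score, a plate-corrected calcium signal, over three deviations above library mean, with baseline fluorescence within five deviations of library mean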;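 also: RGS4 expression induced by doxycycline in cells with stable M3 receptor; B-score is computed from the integrated fluorescence ratio over baseline after carbachol; higher B-score means a larger calcium signal and so more RGS4 inhibition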
Target sequence (P49798 whole entry, looked up): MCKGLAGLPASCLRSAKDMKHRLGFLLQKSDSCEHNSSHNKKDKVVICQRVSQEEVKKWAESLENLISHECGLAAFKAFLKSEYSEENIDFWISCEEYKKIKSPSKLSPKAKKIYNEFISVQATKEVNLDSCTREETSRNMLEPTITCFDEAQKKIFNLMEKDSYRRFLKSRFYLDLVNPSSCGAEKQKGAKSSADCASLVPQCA
MrgX1 ag: agonists of human MrgX1 receptor. Q96LB2. MrgX1-HEK293 cells, Fluo-4 calcium fluorescence, agonist mode; hits give high values. B-score at 10 µM. 310,000 tested, 0.44% active. AID 588627;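 active = calcium response B-score plate-corrected fluorescence ratio at least 3 library SD, with starting fluorescence B-score inside 5 SD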
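Material: HEK293 cells stably expressing human MrgX1 receptor | Quantity: 15,000 cells per well | Times: Cells plated overnight, dye loaded 0.5 h 37 °C, 0.5 h room temperature | Measured by: Kinetic Fluo-4 NW fluorescence of intracellular calcium | Control set: Positive and negative controls per plate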
MrgX1 antag: human MrgX1 receptor antagonism, primary screen | B-score at 10 µM | 310,000 tested, 1.3% active | MRGX1-HEK293 calcium flux, Fluo-4, BAM8-22 antagonism; hits give low values;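 active = calcium-response B-score plate-corrected more than 3 library SD below zero, starting fluorescence within 5 deviations, no agonist response on first addition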;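 also: peak minus trough fluorescence over baseline after final BAM8-22 challenge near maximal dose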
MrgX1 allo conf: confirmation of human MrgX1 receptor positive allosteric modulators. shares compounds with MrgX1 allo act. MrgX1-HEK293, Fluo-4 calcium fluorescence, FDSS. activation (ratio percentage), % at 10 µM. 1,200 tested, 13% active;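 active = ratio at least 3 SD above the weak peptide control, stable starting fluorescence, no direct agonism earlier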;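 also: compound followed by low BAM8-22 agonist challenge near EC20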
HEK293 Ca flux: counter-screen for MrgX1 antagonists: effect in parental HEK293 cells; shares compounds with MrgX1 antag; Fluo-4 calcium fluorescence, FDSS; fluorescence ratio F(max-min)/F0 at 10 µM; 4,000 tested, 2% active;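 active = duplicate-averaged calcium fluorescence ratio at least three times the standard deviation of buffer wells, a nonspecific response in parental cells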
HEK293 Ca counter: activity in parental HEK293 cells without MrgX1. shares compounds with MrgX1 antag. parental HEK293 calcium flux, Fluo-4 fluorescence ratio; hits give high values. fluorescence ratio F(max-min)/F0 at 10 µM. 4,000 tested, 0.4% active;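 active = calcium fluorescence ratio, averaged over duplicates, at least 3 SD of the buffer-well ratio, meaning a nonspecific response in receptor-free cells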;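 also: untransfected parental HEK293 lacking MrgX1 used as counterscreen for MrgX1 allosteric activators; fluorescence change taken during the second addition on a kinetic imager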
HEK293 Ca cntr2: MrgX1 activator counter-screen hit in parental HEK293 cells | shares compounds with MrgX1 antag | Fluo-4 calcium fluorescence (FDSS); hits give high values | fluorescence ratio F(max-min)/F0 at 10 µM | 4,000 tested, 8.7% active;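 active = calcium fluorescence ratio at least three times the spread of buffer wells, meaning a non-specific response in parental cells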
* hit, by the source's call; i = inactive; . = no result shown.

SMILES | RGS4 act | MrgX1 allo act | RGS4 block | MrgX1 ag | MrgX1 antag | MrgX1 allo conf | HEK293 Ca flux | HEK293 Ca counter | HEK293 Ca cntr2
COc1ccc2[nH]cc(C(=O)CCl)c2c1 | i | 21.5* | i | i | i | i | i | i | i
CNC(=O)COC(=O)c1cc2c(s1)CCCC2 | i | 12.1* | i | i | i | i | i | i | i
O=C(O)c1cccc(N2C(=O)c3ccc4c5c(ccc(c35)C2=O)C(=O)N(c2cccc(C(=O)O)c2)C4=O)c1 | i | 6.99* | i | i | i | i | i | i | i
O=C(CSc1nc2ccccc2c(=O)n1CC1CCCO1)NCC1CCCO1 (configuration not stated) | i | 8.24* | i | i | i | i | i | i | i
Cc1cc(-c2ccc(C(C)C)c(S(=O)(=O)N3CCOc4ccccc43)c2)on1 | i | i | i | i | i | . | . | . | .
Cc1ccc2nc(-c3ccc(N4C(=O)CC(N5CCC(C(N)=O)CC5)C4=O)cc3)sc2c1 (configuration not stated) | i | i | i | i | i | . | . | . | .
COc1ccc(Nc2cccc3ccccc23)cc1 | i | 21.1* | i | i | i | i | i | i | i
CCOC(=O)c1c(-c2ccc(C)cc2)csc1NC(=O)C1CCCO1 (configuration not stated) | i | 12.7* | i | i | i | 19.1%* | i | i | i
C=CCNC(=O)/C(C#N)=C/c1cn(-c2ccccc2)nc1-c1cccs1 | i | i | i | i | i | . | . | . | .
CCC1(CC)Cc2ccccc2C(=O)N1 | i | i | i | i | i | . | . | . | .
COc1cc(OC)c(C2SCCCS2)cc1OC | i | 12.8* | i | i | i | 6.3%* | i | i | i
COc1ccc(-c2oc3ccccc3c2C(=O)Oc2ccccc2)cc1 | i | 8.68* | i | i | i | i | i | i | 68.3*
Cc1nnc(C)n1/N=C/c1ccc(-c2ccccc2Cl)o1 | i | i | i | i | i | . | . | . | .
COC(=O)c1c(-c2ccc(F)cc2)csc1NC(=O)c1ccco1 | i | 21.5* | i | i | i | 22.0%* | i | i | i
Nc1ccccc1C(=O)NC12CC3CC(CC(C3)C1)C2 | i | 10.2* | i | i | i | i | i | i | i
CCOc1ccccc1N1CCN(CC(=O)NCCc2ccc(S(N)(=O)=O)cc2)CC1 | i | i | i | i | i | . | . | . | .
C/C(=C\C(=O)C(F)(F)F)Nc1ccc(C)cc1 | i | 7.72* | i | i | i | 13.4%* | i | i | i
CC1(C)CC2CC(C)(CN2Cc2c(O)ccc3ccccc23)C1 (configuration not stated) | i | 7.45* | i | i | i | i | i | i | 52.5*
COc1cccc(CN2CC(C(=O)NCc3cccc(N4CCCC4)c3)CCC2=O)c1 (configuration not stated) | i | i | i | i | i | . | . | . | .
O=C(Nc1cccc(F)c1)C1CCCN(S(=O)(=O)c2cccc3cccnc23)C1 (configuration not stated) | i | i | i | i | i | . | . | . | .
COC(=O)C1CSC(C(=O)OC)N1C(=O)Nc1ccccc1 (configuration not stated) | i | i | i | i | i | . | . | . | .
O=C(Nn1cnc2ccccc2c1=O)c1ccc(Cl)c([N+](=O)[O-])c1 | i | i | i | i | i | . | . | . | .
COc1cccc(CN2CC(C(=O)N(C)Cc3nc4ccc(F)cc4[nH]3)CCC2=O)c1 (configuration not stated) | i | 6.95* | i | i | i | i | i | i | i
